In ChEMBL document CHEMBL1134906, “Arylpiperazine substituted heterocycles as selective alpha(1a) adrenergic antagonists” (Bioorg Med Chem Lett, 2002) one finds Ki and Ki ratio data, which are given here for 13 molecules.

The structures appear in SMILES notation. pKi: −log10 of the molar value. Bounds are passed on as bounds.

Experiment [1] has as its target T1, Alpha-1D adrenergic receptor (Homo sapiens, UniProt P25100).
T1 sequence (P25100 whole entry): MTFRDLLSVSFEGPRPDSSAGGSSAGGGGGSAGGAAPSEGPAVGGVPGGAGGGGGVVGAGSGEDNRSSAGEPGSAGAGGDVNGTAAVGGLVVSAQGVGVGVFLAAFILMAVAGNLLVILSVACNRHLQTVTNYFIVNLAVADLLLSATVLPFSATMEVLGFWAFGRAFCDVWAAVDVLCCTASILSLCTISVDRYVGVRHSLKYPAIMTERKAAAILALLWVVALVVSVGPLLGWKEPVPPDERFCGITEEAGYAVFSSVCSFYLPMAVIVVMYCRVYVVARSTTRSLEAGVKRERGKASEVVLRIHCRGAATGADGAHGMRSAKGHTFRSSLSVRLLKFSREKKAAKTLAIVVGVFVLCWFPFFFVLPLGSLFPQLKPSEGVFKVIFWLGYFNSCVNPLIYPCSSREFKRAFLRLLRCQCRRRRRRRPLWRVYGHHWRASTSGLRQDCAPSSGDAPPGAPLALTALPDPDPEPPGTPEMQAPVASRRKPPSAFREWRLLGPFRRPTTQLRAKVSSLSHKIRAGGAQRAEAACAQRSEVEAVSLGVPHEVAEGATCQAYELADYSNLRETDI
In words: Displacement of [125I]HEAT from human Alpha-1D adrenergic receptor. Put shortly:
(§1)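 Radioligand competition binding against 125I-HEAT ((±)-β-([125I]-3-iodo-4-hydroxyphenyl)ethylaminomethyl-tetralone), with COS cells as the receptor source. Ki values are derived from displacement and reported as means of three experiments.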
In general terms: In a radioligand displacement assay an active substance lowers the binding of a labelled ligand.

Experiment [2] deals with T2, Alpha-1A adrenergic receptor (Homo sapiens, UniProt P35348).
T2 sequence (P35348 whole entry): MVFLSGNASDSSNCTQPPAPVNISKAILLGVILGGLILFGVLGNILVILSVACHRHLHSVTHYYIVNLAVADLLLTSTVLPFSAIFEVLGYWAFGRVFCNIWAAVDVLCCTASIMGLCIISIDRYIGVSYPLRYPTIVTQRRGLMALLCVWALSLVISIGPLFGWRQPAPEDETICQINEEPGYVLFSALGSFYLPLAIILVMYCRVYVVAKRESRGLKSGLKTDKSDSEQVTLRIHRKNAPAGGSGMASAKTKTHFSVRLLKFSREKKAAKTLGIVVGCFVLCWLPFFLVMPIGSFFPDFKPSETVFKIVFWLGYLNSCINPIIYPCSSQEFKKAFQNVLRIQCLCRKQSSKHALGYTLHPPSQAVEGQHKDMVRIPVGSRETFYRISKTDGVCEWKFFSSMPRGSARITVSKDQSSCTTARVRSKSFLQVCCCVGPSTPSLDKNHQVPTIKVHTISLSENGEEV
In words: Displacement of [125I]HEAT from human Alpha-1A adrenergic receptor. The gist of the method:
as §1

Experiment [3] has as its target T3, Alpha-1B adrenergic receptor (Homo sapiens, UniProt P35368).
T3 sequence (P35368 whole entry): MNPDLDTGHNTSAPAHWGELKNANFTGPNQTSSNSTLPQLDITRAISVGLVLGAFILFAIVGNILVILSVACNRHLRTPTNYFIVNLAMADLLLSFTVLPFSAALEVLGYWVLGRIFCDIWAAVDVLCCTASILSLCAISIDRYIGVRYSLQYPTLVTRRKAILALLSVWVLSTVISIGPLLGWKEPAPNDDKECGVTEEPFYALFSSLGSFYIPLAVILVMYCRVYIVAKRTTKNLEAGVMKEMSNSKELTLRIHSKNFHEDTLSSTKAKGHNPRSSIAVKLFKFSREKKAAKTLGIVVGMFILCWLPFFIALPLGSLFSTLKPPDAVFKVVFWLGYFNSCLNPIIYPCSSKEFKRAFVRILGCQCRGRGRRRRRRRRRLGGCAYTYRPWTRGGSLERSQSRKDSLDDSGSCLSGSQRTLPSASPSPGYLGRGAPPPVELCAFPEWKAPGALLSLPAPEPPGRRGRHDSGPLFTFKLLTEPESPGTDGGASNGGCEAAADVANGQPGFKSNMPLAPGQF
In words: Displacement of [125I]-HEAT from human Alpha-1B adrenergic receptor. Put shortly: as §1

Experiment [4] deals with Adrenergic receptors; alpha-1 A & B (Homo sapiens) (UniProt P35348+P35368). Briefly: Relative binding affinity for alpha-1b and alpha-1a adrenergic receptors. Format: protein assay.
For experiment [5], the target named is Alpha adrenergic receptor (1a and 1d) (Homo sapiens) (UniProt P35348+P25100). In words: Relative binding affinity for alpha-1d and Alpha-1A adrenergic receptors. Format: protein assay.

The term pKi denotes −log10 of the Ki, conventionally taken in molar units. For the molecule `CC(C)Oc1ccccc1N1CCN(Cc2nc(CN3C(=O)CC4(CCCC4)CC3=O)co2)CC1`, the values for the pKi in experiment [1], in experiment [2] and in experiment [3] were 5.38, 7.09 and less than 5.30, respectively. Further, the Ki ratio in experiment [4] was greater than 61; in experiment [5], 50.
For `CC(C)Oc1ccccc1N1CCN(Cc2nc(CN3CCCCC3=O)co2)CC1`, the pKi in experiment [1] was less than 5.30; in experiment [2], 5.63; in experiment [3], less than 5.30. The Ki ratio in experiment [4] and in experiment [5] was greater than 2.2 each time.
Regarding `CC(C)Oc1ccccc1N1CCN(Cc2nc(CN3CCCC3=O)co2)CC1`, the pKi in experiment [1] was less than 5.30; in experiment [2] it was 5.89; in experiment [3], less than 5.30. In addition, the Ki ratio in experiment [4] and in experiment [5] was greater than 3.8 throughout.
In the case of `O=C1CCCN1Cc1cc(CN2CCN(c3ccccc3Oc3ccccc3)CC2)on1`, the pKi was 7.46 in experiment [1], 7.55 in experiment [2] and less than 5.30 in experiment [3]. Moreover, the Ki ratio is greater than 170 in experiment [4] and 1.2 in experiment [5].
The like results for `CC(C)Oc1ccccc1N1CCN(Cc2nc(CN3C(=O)c4ccccc4C3=O)co2)CC1` were, in that order, 5.96, 6.53, less than 5.30, greater than 16.8 and 3.7.
With `CC(C)Oc1ccccc1N1CCN(Cc2nc(CN3CCCCCC3=O)co2)CC1`, the pKi in experiment [1] is less than 5.30; in experiment [2], 5.46; in experiment [3], less than 5.30. Besides, the Ki ratio in experiment [4] and in experiment [5] was greater than 1.4 each time.
For the molecule `CC(C)Oc1ccccc1N1CCN(Cc2nc(CN3CCCC3=O)cs2)CC1`, the figures for the pKi in experiment [1], in experiment [2] and in experiment [3] were 6.98, 9.05 and 5.37, respectively. The Ki ratio stood at 4520 in experiment [4] and 112 in experiment [5].
For `CC(C)Oc1ccccc1N1CCN(Cc2cc(CN3CCCCC3=O)no2)CC1` the same measures were 5.84, 8.08, less than 5.30, greater than 595 and 174.
The like results for `O=C1CCCCN1Cc1cc(CN2CCN(c3ccccc3Oc3ccccc3)CC2)on1` were, in that order, 6.77, 7.82, 5.66, 147 and 11.3.
For the molecule `CC(C)Oc1ccccc1N1CCN(Cc2nc(CN3CCCCC3=O)cs2)CC1`, the pKi was 7.40 in experiment [1], 8.92 in experiment [2] and 5.76 in experiment [3]. In addition, the figures for the Ki ratio in experiment [4] and in experiment [5] were 1450 and 33, respectively.
Consider `CC(C)Oc1ccccc1N1CCN(Cc2cc(CN3CCCC3=O)no2)CC1`, for which the figures for the pKi in experiment [1], in experiment [2] and in experiment [3] were 7.18, 8.96 and 5.52, respectively. Besides, the figures for the Ki ratio in experiment [4] and in experiment [5] were 2720 and 60, respectively.
As to `OCc1cc(CN2CCN(c3ccccc3Oc3ccccc3)CC2)on1`, the values for the pKi in experiment [1], in experiment [2] and in experiment [3] were 5.51, 5.82 and 5.43, respectively. Further, the values for the Ki ratio in experiment [4] and in experiment [5] were 2.5 and 2, respectively.
For `O=C1CCCCCN1Cc1cc(CN2CCN(c3ccccc3Oc3ccccc3)CC2)on1` the same measures were 6.55, 7.07, less than 5.30, greater than 58 and 3.3.
